These results are taken from ChEMBL document CHEMBL1629545, “A morpholino oligomer targeting highly conserved internal ribosome entry site sequence is able to inhibit multiple species of picornavirus” (Antimicrob Agents Chemother, 2008).

Structures are written as SMILES. The source made the active and inactive calls. No cut-off for these calls is given here.

Data set [1] concerns HeLa. The experiment in a line: Cytotoxicity against human HeLa cells at 10 uM after 48 hrs by MTS assay. Format: cell-based. A digest of the protocol:
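Time-course viability: uninfected HeLa cells were kept in 10 μM PPMO in DMEM-F-12 and assayed at time points from 10 to 69 h after treatment began. Read-out was the MTS reagent for 4 h with absorbance at 492 nm. Results are given as percent of water-mock cells, each point the mean of 12 wells.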
In general terms: Tetrazolium dyes change colour on reduction, which living cells bring about.

Data set [2] has as its system Poliovirus 1. The experiment in a line: Antiviral activity against Human poliovirus type 1 infected in Human HeLa cell assessed as inhibition of translation at 10 ug/ml by luciferase reporter gene assay. The data set is classed as functional, organism-based. The method in brief:
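In-cell translation control: HeLa cells electroporated with 20 μg PV1-Luc replicon RNA were placed in medium with 10 μg/ml puromycin at 37°C in 5% CO2. Luciferase in lysates was read by luminometer at hourly time points after transfection. Two experiments were averaged.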
For orientation: Reporter assays use an easily measured gene product as a stand-in for the process of interest.

In data set [3] the test system is SK-N-MC. As to the kind of experiment: Cytotoxicity against human SK-N-MC cell at 10 uM after 24 hrs by MTS assay. The data set is classed as cell-based.
The subject of data set [4] is Vero. As to the kind of experiment: Cytotoxicity against African green monkey Vero cells at 10 uM after 24 hrs by MTS assay. Format: cell-based. To be noted: chlorocebus sabaeus.
Data set [5] relates to HeLa. As to the kind of experiment: Cytotoxicity against human HeLa cells 10 uM after 24 hrs by MTS assay. Format: cell-based. The method in brief: (§1)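 HeLa cells at ~80% confluence, uninfected, exposed to 1–100 μM PPMO or water (mock) in serum-free DMEM-F-12 (1:1) for 24 h. MTS reagent was added for 4 h and absorbance read at 492 nm. Viability was expressed as percent of water-treated cells (set to 100%), averaged over 12 wells.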

In data set [6] the test system is HeLa. As to the kind of experiment: Cytotoxicity against human HeLa cells at 10 uM by MTS assay. Format: cell-based. A digest of the protocol:
as §1

With `Cc1cn([C@H]2CN(P(=O)(OC[C@@H]3CN(P(=O)(OC[C@@H]4CN(P(=O)(OC[C@@H]5CNC[C@H](n6ccc(N)nc6=O)O5)N(C)C)C[C@H](n5cnc6c(N)ncnc65)O4)N(C)C)C[C@H](n4ccc(N)nc4=O)O3)N(C)C)C[C@@H](COP(=O)(N(C)C)N3C[C@@H](COP(=O)(N(C)C)N4C[C@@H](COP(=O)(N(C)C)N5C[C@@H](COP(=O)(N(C)C)N6C[C@@H](COP(=O)(N(C)C)N7C[C@@H](COP(=O)(N(C)C)N8C[C@@H](COP(=O)(N(C)C)N9C[C@@H](COP(=O)(N(C)C)N%10C[C@@H](COP(=O)(N(C)C)N%11C[C@@H](COP(=O)(N(C)C)N%12C[C@@H](COP(=O)(N(C)C)N%13C[C@@H](COP(=O)(N(C)C)N%14C[C@@H](COP(=O)(N(C)C)N%15C[C@@H](COP(=O)(N(C)C)N%16C[C@@H](COP(=O)(N(C)C)N%17C[C@@H](COP(=O)(N(C)C)N%18C[C@@H](COP(=O)(N(C)C)N%19C[C@@H](COP(=O)(N(C)C)N%20C[C@@H](COP(=O)(N(C)C)N%21C[C@@H](COP(=O)(N(C)C)N%22C[C@@H](COP(=O)(N(C)C)N%23CCN(C(=O)CCNC(=O)CCCCCNC(=O)[C@H](CCCNC(=N)N)NC(=O)CCCCCNC(=O)[C@H](CCCNC(=N)N)NC(=O)[C@H](CCCNC(=N)N)NC(=O)CCCCCNC(=O)[C@H](CCCNC(=N)N)NC(=O)[C@H](CCCNC(=N)N)NC(=O)CCCCCNC(=O)[C@H](CCCNC(=N)N)NC(=O)[C@H](CCCNC(=N)N)NC(=O)CCCCCNC(=O)[C@@H](N)CCCNC(=N)N)CC%23)O[C@@H](n%23ccc(N)nc%23=O)C%22)O[C@@H](n%22cnc%23c(N)ncnc%23%22)C%21)O[C@@H](n%21cnc%22c(N)ncnc%22%21)C%20)O[C@@H](n%20ccc(N)nc%20=O)C%19)O[C@@H](n%19cnc%20c(=O)[nH]c(N)nc%20%19)C%18)O[C@@H](n%18ccc(N)nc%18=O)C%17)O[C@@H](n%17cnc%18c(N)ncnc%18%17)C%16)O[C@@H](n%16cnc%17c(=O)[nH]c(N)nc%17%16)C%15)O[C@@H](n%15ccc(N)nc%15=O)C%14)O[C@@H](n%14ccc(N)nc%14=O)C%13)O[C@@H](n%13cc(C)c(=O)[nH]c%13=O)C%12)O[C@@H](n%12cnc%13c(=O)[nH]c(N)nc%13%12)C%11)O[C@@H](n%11cnc%12c(=O)[nH]c(N)nc%12%11)C%10)O[C@@H](n%10cnc%11c(N)ncnc%11%10)C9)O[C@@H](n9ccc(N)nc9=O)C8)O[C@@H](n8ccc(N)nc8=O)C7)O[C@@H](n7cnc8c(N)ncnc87)C6)O[C@@H](n6ccc(N)nc6=O)C5)O[C@@H](n5ccc(N)nc5=O)C4)O[C@@H](n4cnc5c(=O)[nH]c(N)nc54)C3)O2)c(=O)[nH]c1=O` (stereo partly specified), the Activity result is “Toxic” in data set [1]; “Non-toxic” in data set [3]; “Non-toxic” in data set [4]; “Toxic” in data set [5]; “Non-toxic” in data set [6]. In addition, in data set [2], the outcome was inactive.
